What was measured:
[1] = target: human serum albumin (Homo sapiens, UniProt P02768); assay: Plasma protein binding estimated by an HPLC-based method; assay type: in vitro ADME
[2] = Experimental distribution coefficient logD7.4; assay type: physicochemical; details: pH 7.4
[3] = test system: NRF2‐ARE pathway; assay: AREc32 luciferase reporter gene assay; assay type: cell-based; details: for ARE specificity ratio, SR: SR = IC10/ECIR1.5, AREc32 cells, 24 h exposure
How it was run: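 AREc32 cells in DMEM+GlutaMAX with 10% FBS and pen/strep, 2650/well, attached 24 h at 37 °C, 5% CO2. Test compound (1×10−15 to 1×10−2 M) for 24 h; tert‐butylhydroquinone as positive control. Luciferase read after PBS washes and Tris/Triton lysis. IR = signal/mean unexposed; ECIR1.5 by linear fit for IR<4. Imaged confluency versus unexposed cells gave IC10 from the linear range.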

[4] = target: human adenosine A2A receptors (Homo sapiens, UniProt P29274); assay: Radioligand competition binding assay with [3H]CGS-21680
How it was run: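 Membranes from CHO-S cells recombinantly expressing the human adenosine A2A receptor. Competition with the A2A-selective agonist radioligand [3H]CGS-21680. Test compound run at concentrations from 10 nM to 100 μM. Read-out is % inhibition of radioligand binding, with Ki estimated; n=3.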

[5] = test system: Vero‐E6 cells
[6] = test system: SARS‐CoV‐2 (B.3 strain); assay: Vero-E6 SARS-CoV-2 plaque reduction assay; assay type: cell-based
[7] = read-out: % inhibition of radioligand binding

Chain of human serum albumin (P02768 25-609): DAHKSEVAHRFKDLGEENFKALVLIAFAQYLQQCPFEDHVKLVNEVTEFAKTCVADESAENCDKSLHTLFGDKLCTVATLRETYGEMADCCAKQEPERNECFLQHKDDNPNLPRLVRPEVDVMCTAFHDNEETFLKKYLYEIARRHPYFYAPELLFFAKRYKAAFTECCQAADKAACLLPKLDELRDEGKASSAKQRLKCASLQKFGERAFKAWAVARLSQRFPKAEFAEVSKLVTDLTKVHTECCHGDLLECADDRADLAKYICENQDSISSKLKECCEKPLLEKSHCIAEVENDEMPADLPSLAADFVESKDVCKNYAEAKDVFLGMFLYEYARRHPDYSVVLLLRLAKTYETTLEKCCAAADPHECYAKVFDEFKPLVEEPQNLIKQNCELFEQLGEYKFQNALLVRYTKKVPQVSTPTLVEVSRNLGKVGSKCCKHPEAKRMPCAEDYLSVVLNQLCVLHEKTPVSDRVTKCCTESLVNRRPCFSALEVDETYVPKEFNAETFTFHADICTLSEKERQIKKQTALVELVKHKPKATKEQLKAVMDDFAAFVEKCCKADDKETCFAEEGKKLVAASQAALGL
Chain of human adenosine A2A receptors (P29274 whole entry): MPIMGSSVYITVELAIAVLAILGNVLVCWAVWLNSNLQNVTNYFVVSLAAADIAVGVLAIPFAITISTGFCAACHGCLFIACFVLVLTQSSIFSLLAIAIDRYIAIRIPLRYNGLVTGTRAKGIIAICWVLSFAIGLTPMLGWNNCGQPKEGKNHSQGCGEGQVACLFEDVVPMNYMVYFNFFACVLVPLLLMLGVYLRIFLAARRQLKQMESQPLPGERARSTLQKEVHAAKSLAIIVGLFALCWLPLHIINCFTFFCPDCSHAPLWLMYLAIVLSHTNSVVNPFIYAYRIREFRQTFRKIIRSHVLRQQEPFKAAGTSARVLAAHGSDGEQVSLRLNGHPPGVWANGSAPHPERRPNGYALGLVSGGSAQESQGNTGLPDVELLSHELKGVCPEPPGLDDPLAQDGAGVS

SMILES | fraction unbound [1] | chromatographic logD [2] | ARE specificity ratio, SR [3] | also measured
C=C1CCC2[C@](C)(C(=O)NCCC)[C@H](O)CC[C@@]2(C)[C@@H]1C/C=C1/C(=O)OC[C@H]1O (stereo partly drawn) [16 a, (1S,2R,4aS,5R)‐2‐Hydroxy‐5‐[(2E)‐2‐[(4S)‐4‐hydroxy‐2‐oxo‐tetrahydrofuran‐3‐ylidene]ethyl]‐1,4 a‐dimethyl‐6‐methylene‐N‐propyl‐decalin‐1‐carboxamide] | 0.17 | 1.9 | 35.6 | –
C=C1CCC2[C@](C)(C(=O)NCCc3ccccc3)[C@H](O)CC[C@@]2(C)[C@@H]1C/C=C1/C(=O)OC[C@H]1O (stereo partly drawn) [16 b, (1S,2R,4aS,5R)‐2‐Hydroxy‐5‐[(2E)‐2‐[(4S)‐4‐hydroxy‐2‐oxo‐tetrahydrofuran‐3‐ylidene]ethyl]‐1,4 a‐dimethyl‐6‐methylene‐N‐(2‐phenylethyl)decalin‐1‐carboxamide] | 0.62 | 2.5 | 10.8 | –
C=C1CCC2[C@](C)(C(=O)NCCOCCOCCOCCOC)[C@H](O)CC[C@@]2(C)[C@@H]1C/C=C1/C(=O)OC[C@H]1O (stereo partly drawn) [16 c, (1S,2R,4aS,5R)‐2‐Hydroxy‐5‐[(2E)‐2‐[(4S)‐4‐hydroxy‐2‐oxo‐tetrahydrofuran‐3‐ylidene]ethyl]‐N‐[2‐[2‐[2‐(2‐methoxy‐ethoxy)ethoxy]ethoxy]ethyl]‐1,4 a‐dimethyl‐6‐methylene‐decalin‐1‐carboxamide] | 0.08 | 1.3 | 13.3 | –
C=C1CC[C@@H]2[C@](C)(CO)[C@H](O)CC[C@@]2(C)[C@@H]1C/C=C1/C(=O)OC[C@H]1O [Compound 1, Andrographolide] | – | – | 19.4 | Ki [4]: > 100 µM; inhibition at 10 µM [4, 7]: 7%; inhibition at 100 µM [4, 7]: 33%; Effect on Vero-E6 cell proliferation (crystal violet staining) ([5]; at 10 μM): inhibited cell proliferation; Toxicity on attached Vero-E6 cells ([5]; at any concentration (0.5-10 μM)): did not show toxicity
C=C1CCC2[C@](C)(CO)[C@H](O)CC[C@@]2(C)[C@@H]1CCC1C(=O)OC[C@H]1O (stereo partly drawn) [Compound 11, (4S)‐3‐[2‐[(1R,5R,6R,8aS)‐6‐Hydroxy‐5‐(hydroxymethyl)‐5,8 a‐dimethyl‐2‐methylene‐decalin‐1‐yl]ethyl]‐4‐hydroxy‐tetrahydrofuran‐2‐one] | – | – | – | Anti-SARS-CoV-2 activity (in words) [6]: did not possess anti‐SARS‐CoV‐2 activities
CC(C)(C)c1cc(O)ccc1O [Tert‐butylhydroquinone, reference compound] | – | – | – | ECIR1.5 ([3]; effect concentration causing an induction ratio (IR) of 1.5, linear model, 24 h): 3.4 ± 0.2 µM

From paper PMC9015489 (Chemmedchem, 2022)
